Data published in ChEMBL document CHEMBL1759946, “Proflavine derivatives as fluorescent imaging agents of amyloid deposits” (Bioorg Med Chem Lett, 2011).
Active and inactive are the calls of the source. The calls are words filed in the database; no cut-off is given here.

Species: Mus musculus
Assay: Binding affinity to beta amyloid plaque in triple transgenic alzheimer disease mouse model hippocampus at 100 uM after 90 mins by fluorescence microscopy
Format: tissue-based
How it was run: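 Plaque labeling was read from the compound's native fluorescence with fluorescein optics. Plaques were confirmed by thioflavin S staining of adjacent sections. Controls were age-matched wild-type sections, untreated sections and DAPI counterstain.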

Activity | Structure (SMILES)
Active | COc1ccc2c(c1)CN1c3ccc(OC)cc3CN2C1CCCCCCCn1cc(CNCCC(=O)Nc2ccc3cc4ccc(NC(C)=O)cc4nc3c2)nn1

System: not listed separately
Assay: Inhibition of amyloid beta (1 to 40) fibril formation at 10 uM after 8 days by thioflavin T fluorescent dye assay
How it was run: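 Compound at 10 µM was co-incubated for eight days with Aβ40 (50 µM) in the presence of thioflavin T. Dye fluorescence was read at 485 nm and expressed as percent of the control assay with Aβ40 alone.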

Structure (SMILES) | inhibition
CC(=O)Nc1ccc2cc3ccc(NC(=O)CN=[N+]=[N-])cc3nc2c1 | 50%
C#CCOC(=O)Nc1ccc2cc3ccc(NC(C)=O)cc3nc2c1 | Active
COc1cc(/C=C/C(=O)CC(=O)/C=C/c2ccc(O)c(OC)c2)ccc1O | 80%
CC(=O)Nc1ccc2cc3ccc(NC(=O)CCN)cc3nc2c1 | 50%
COc1ccc2c(c1)CN1c3ccc(OC)cc3CN2C1CCCCCCCn1cc(COC(=O)Nc2ccc3cc4ccc(NC(C)=O)cc4nc3c2)nn1 | 50%
C#CCNCCC(=O)Nc1ccc2cc3ccc(NC(C)=O)cc3nc2c1 | 50%

Now from value to compound:

inhibition | Structure (SMILES)
50% | CC(=O)Nc1ccc2cc3ccc(NC(=O)Cn4cc(CNC(=O)CCCCC5CCSS5)nn4)cc3nc2c1 (centres undefined)
50% | COc1ccc2c(c1)CN1c3ccc(OC)cc3CN2C1CCCCCCCn1cc(CNCCC(=O)Nc2ccc3cc4ccc(NC(C)=O)cc4nc3c2)nn1
50% | CC(=O)Nc1ccc2cc3ccc(NC(=O)CCNC(=O)CCCCC4CCSS4)cc3nc2c1 (centres undefined)

System: not listed separately
Assay: Induction of amyloid beta 40 fibril disassembly at 1:2 compound:amyloid-beta ratio
How it was run: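 Fresh preformed Aβ40 fibrils were incubated at 37 °C with compound at a compound/Aβ ratio of 1/2. Disassembly was followed by the change in thioflavin T fluorescence.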

Activity [%] | Structure (SMILES)
60 | O=C(O)CCCCC1CCSS1 (centres undefined)
90 | COc1cc(/C=C/C(=O)CC(=O)/C=C/c2ccc(O)c(OC)c2)ccc1O

System: not listed separately
Assay: Inhibition of amyloid beta (1 to 40) fibril formation at 10 uM after 8 days by thioflavin T fluorescent dye assay

inhibition | Structure (SMILES)
inactive | C#CCNC(=O)CCCCC1CCSS1 (racemic)
inactive | COc1ccc2c(c1)CN1c3ccc(OC)cc3CN2C1CCCCCCCN=[N+]=[N-]
